Experimental data published in ChEMBL document CHEMBL2016456, “Antiangiogenic effect of chamigrane endoperoxides from a Thai mangrove-derived fungus” (J Nat Prod, 2011).
Calls of active or inactive are those of the source. The calls are words filed in the database; no cut-off is given here.

Key:
[1] = system: Aorta; assay: Antiangiogenic activity in Wistar rat aortic ring assessed as complete inhibition of microvessel sprouting at 25 uM after 7 days by phase-contrast microscopy; format: functional, tissue-based
[2] = system: Aorta; assay: Antiangiogenic activity in Wistar rat aortic ring assessed as complete inhibition of microvessel sprouting at 2.5 uM after 7 days by phase-contrast microscopy; format: functional, tissue-based
[3] = system: Aorta; assay: Antiangiogenic activity in Wistar rat aortic ring assessed as complete inhibition of microvessel sprouting at 2.5 uM after 7 days by phase-contrast microscopy relative to steperoxide A; format: functional
[4] = system: HUVEC; assay: Antiproliferative activity against HUVEC after 72 hrs by WST8 assay; format: functional, cell-based; settings: Homo sapiens
Procedure, shortened: (§1)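 HUVECs at 1.5 × 10^4 cells/mL plated and grown 24 h. Medium then replaced with HuMedia EG2 containing compound or DMSO for 72 h at 37 C, 5% CO2. Proliferation read by WST-8 absorbance at 450 nm.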

[5] = system: HUVEC; assay: Antiproliferative activity against HUVEC at 25 uM after 72 hrs by WST8 assay; format: functional; settings: Homo sapiens; procedure, shortened: as §1
[6] = system: HUVEC; assay: Antiangiogenic activity in HUVEC assessed as inhibition of VEGF-induced endothelial migration after 6 hrs using Diff-Quik staining by modified Boyden chamber based chemotactic migration assay; format: functional, cell-based; settings: Homo sapiens
Procedure, shortened: (§2)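 Modified Boyden chamber, 8 μm membrane coated with 0.1% gelatin. HUVECs (2.5 × 10^5 cells/mL) in Medium 199 with 0.1% BSA in upper chamber. Lower well held Medium 199, 0.1% BSA, VEGF 10 ng/mL, with or without compound. After 6 h at 37 C, migrated cells methanol-fixed, Diff-Quik stained, counted in three fields at 200×.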

[7] = system: HUVEC; assay: Antiangiogenic activity in HUVEC assessed as inhibition of tube formation at 2.5 to 10 uM after 12 hrs by light microscopy matrigel based assay; format: functional, cell-based; settings: Homo sapiens
Procedure, shortened: (§3)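 HUVECs (passages 3–7) at 1 × 10^5 cells/mL in HuMedia EG2 with compound or DMSO seeded onto solidified Matrigel. Incubated 12 h at 37 C, 5% CO2. Tube formation observed under inverted light microscope at 40× and photographed.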

[8] = system: HUVEC; assay: Antiangiogenic activity in HUVEC assessed as inhibition of tube formation at 25 uM after 12 hrs by light microscopy matrigel based assay; format: functional; settings: Homo sapiens; procedure, shortened: as §3
[9] = system: HUVEC; assay: Antiangiogenic activity in HUVEC assessed as complete inhibition of tube formation at 50 uM after 12 hrs by light microscopy matrigel based assay; format: functional, cell-based; settings: Homo sapiens; procedure, shortened: as §3
[10] = target: T1, Mitogen-activated protein kinase; ERK1/ERK2 (Homo sapiens) (UniProt P27361+P28482); assay: Inhibition of VEGF-stimulated ERK1/2 activation in HUVEC after 1 hr by Western blot analysis; format: protein assay
Procedure, shortened: (§4)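 Confluent HUVECs starved 16 h in RPMI 1640 with 5% FBS. Pretreated 60 min with compound (2.5–10 μM) or vehicle, then stimulated with VEGF 10 ng/mL for 10 min. Lysates (50 μg protein) run on SDS-PAGE under reducing conditions. Blots probed for phospho-Erk1/2 or phospho-Akt and total proteins; chemiluminescence detection.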

[11] = target: T1, Mitogen-activated protein kinase; ERK1/ERK2 (Homo sapiens); assay: Inhibition of VEGF-stimulated ERK1/2 phosphorylation in HUVEC at 2.5 to 10 uM by Western blot analysis; format: protein assay; settings: TDE = time-dependent effect; procedure, shortened: as §4
[12] = system: HUVEC; assay: Inhibition of VEGF-stimulated Akt phosphorylation in HUVEC at 2.5 to 10 uM after 1 hr by Western blot analysis; format: cell-based; settings: Homo sapiens; procedure, shortened: as §4
[13] = system: Mus musculus; assay: Antiangiogenic activity in C57BL/6 mouse assessed as inhibition of bFGF-induced neovascularization at 10 uM, sc after 7 days by matrigel plug assay relative to control; format: functional, organism-based
Procedure, shortened: (§5)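 C57BL/6 mice, male, three per group; 0.5 mL Matrigel with bFGF (10 ng/mL) plus compound (10 μM) or DMSO vehicle injected subcutaneously, allowed to form a plug. After 7 days, plugs excised, formaldehyde-fixed, paraffin-embedded, sectioned, H&E stained. Plug hemoglobin quantified by QuantiChrom kit against hemoglobin standard. Means ± SEM; ANOVA with Dunnett or Student's t test.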

[14] = system: Mus musculus; assay: Antiangiogenic activity in C57BL/6 mouse assessed as decrease in hemoglobin level at 10 uM, sc after 7 days using hematoxylin eosin staining by matrigel plug assay relative to control; format: functional, organism-based; procedure, shortened: as §5
[15] = system: HUVEC; assay: Antiangiogenic activity in HUVEC assessed as inhibition of VEGF-induced endothelial migration at > 5 uM after 6 hrs using Diff-Quik staining by modified Boyden chamber based chemotactic migration assay; format: functional, cell-based; settings: Homo sapiens; procedure, shortened: as §2

T1 sequence (P27361 whole entry, looked up): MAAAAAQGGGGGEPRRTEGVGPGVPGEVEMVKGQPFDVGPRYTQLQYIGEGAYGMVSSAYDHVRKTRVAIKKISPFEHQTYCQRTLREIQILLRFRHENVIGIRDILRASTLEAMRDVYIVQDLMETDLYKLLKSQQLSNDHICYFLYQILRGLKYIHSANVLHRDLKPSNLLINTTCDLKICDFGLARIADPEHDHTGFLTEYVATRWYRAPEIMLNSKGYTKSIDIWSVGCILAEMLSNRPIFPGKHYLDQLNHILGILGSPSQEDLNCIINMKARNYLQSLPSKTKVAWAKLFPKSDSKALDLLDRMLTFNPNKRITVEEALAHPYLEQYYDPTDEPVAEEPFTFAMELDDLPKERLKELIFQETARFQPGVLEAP
T1 sequence (P28482 whole entry, looked up): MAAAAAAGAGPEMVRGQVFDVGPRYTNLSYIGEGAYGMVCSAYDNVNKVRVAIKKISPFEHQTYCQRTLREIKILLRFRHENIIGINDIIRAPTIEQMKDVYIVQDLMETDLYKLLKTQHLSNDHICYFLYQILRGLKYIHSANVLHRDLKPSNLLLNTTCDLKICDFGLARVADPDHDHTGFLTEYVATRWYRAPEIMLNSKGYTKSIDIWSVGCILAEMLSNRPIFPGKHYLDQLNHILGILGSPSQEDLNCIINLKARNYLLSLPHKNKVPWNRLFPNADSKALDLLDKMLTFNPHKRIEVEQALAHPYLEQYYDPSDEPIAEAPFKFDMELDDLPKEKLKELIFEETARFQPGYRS

Compound: CC1(C)C=CC(=O)[C@@]2(C)OO[C@@H]3C[C@]12CCC3O (stereo partly drawn)
- Activity [1]: Active

Compound: CC1(C)CCC(=O)[C@@]2(C)OO[C@@H]3C[C@@]12CCC3(O)CO (stereo partly drawn)
- Activity [1]: inactive

Compound: CC1(C)CCC(=O)[C@@]2(C)OO[C@@H]3C[C@@]12CC[C@H]3O
- Activity [1]: inactive

Compound: CC1(C)C=CC(=O)[C@@]2(C)OO[C@@H]3C[C@]12CCC3(O)CO (stereo partly drawn) [MERULIN C]
- Activity [2]: Active
- fold change (FC) [3]: 10
- Activity [4]: Dose-dependent effect
- IC50 [4]: 900 nM
- inhibition at 25 µM [5]: 90%
- Activity [6]: Dose-dependent effect
- inhibition [7]: inactive
- inhibition at 25 µM [8]: 50%
- inhibition [9]: Active
- inhibition [10]: Dose-dependent effect
- inhibition [11]: tde
- inhibition [12]: inactive
- Activity [13]: Active
- Activity [14]: Active
- Activity [15]: Active
